Results reported in ChEMBL document CHEMBL1781886, “Monoterpenoid indole alkaloids from Gardneria ovata” (J Nat Prod, 2011).

Key:
Assay type in all cases: functional, cell-based
A549 = test: Cytotoxicity against human A549 cells by MTT assay
Method in brief: (§1)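 MTT viability read-out on five human cancer lines tested in parallel: breast MCF-7, hepatocellular SMMC-7721, myeloid leukemia HL-60, colon SW480 and lung A-549. IC50 derived by the Reed and Muench method.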

HL-60 = test: Cytotoxicity against human HL60 cells by MTT assay; method in brief: as §1
SW480 = test: Cytotoxicity against human SW480 cells by MTT assay; method in brief: as §1
MCF7 = test: Cytotoxicity against human MCF7 cells by MTT assay; method in brief: as §1
SMMC-7721 = test: Cytotoxicity against human SMMC7721 cells by MTT assay; method in brief: as §1

Measured: IC50

C/C=C1/C[N+]2([O-])[C@H]3C[C@@]45C(=Nc6cc7c(c(OC)c64)OCO7)OC[C@H]3[C@H]1C[C@@H]52
> 40 µM: A549 | HL-60 | SW480 | MCF7 | SMMC-7721

COC/C=C1\C[N+]2([O-])[C@H]3C[C@@]45C(=Nc6cc7c(c(OC)c64)OCO7)OC[C@H]3[C@H]1C[C@@H]52
> 40 µM: A549 | HL-60 | SW480 | MCF7 | SMMC-7721

COc1c2c(cc3c1[C@@]14C[C@H]5[C@@H](COC1=N3)[C@H]1C[C@@H]4N5C/C1=C\CO)OCO2
> 40 µM: A549 | HL-60 | SW480 | MCF7 | SMMC-7721

COC/C=C1\CN2[C@H]3C[C@@H]1[C@@H]1COC4=Nc5cc6c(c(O[C@@H]7O[C@H](CO)[C@@H](O)[C@H](O)[C@H]7O)c5[C@@]43C[C@@H]12)OCO6
> 40 µM: A549 | HL-60 | SW480 | MCF7 | SMMC-7721

COc1cc(OC)c2c(c1)[C@@]13C[C@H]4[C@@H](COC1=N2)[C@H]1C[C@@H]3N4C/C1=C\CO
> 40 µM: A549 | HL-60 | SW480 | MCF7 | SMMC-7721

C/C=C1/CN2[C@H]3C[C@@H]1[C@@H]1COC4=Nc5c(cc(OC)c(OC)c5OC)[C@@]43C[C@@H]12
> 40 µM: A549 | HL-60 | SW480 | MCF7 | SMMC-7721

C/C=C1/C[N+]2([O-])CC[C@]34C=C(CO)[C@H]1C[C@@]32Nc1ccccc14 (stereo not given in full)
> 40 µM: A549 | HL-60 | SW480 | MCF7 | SMMC-7721

C/C=C1/CN2[C@H]3C[C@@H]1[C@@H]1COC4=Nc5c(OC)cc(OC)cc5[C@@]43C[C@@H]12
> 40 µM: A549 | HL-60 | SW480 | MCF7 | SMMC-7721
